Bioassay records (PubChem BioAssay)
ALR inh – inhibitors of human ALR sulfhydryl oxidase, primary screen, biochemical, H2O2 detection, HRP-luminol luminescence, single point; 290,000 tested, 3.8% active; purified ALR, DTT oxidation; inhibition, % (concentration not given with the values); FAD-linked sulfhydryl oxidase ALR (Homo sapiens), P55789; AID 485317, 2010;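 active = mean replicate inhibition above about 79%, with every replicate also reaching it, limit read from the data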
RBBP9 inhibitor – human RBBP9 inhibitors, primary screen, biochemical, fluorescence polarization, FP-Rh probe, HTS. Serine hydrolase RBBP9 (Homo sapiens), O75884. recombinant RBBP9. inhibition, % at 7.94 µM. 220,000 tested, 0.2% active. AID 1515, 2009;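 active = inhibition above the campaign mean of all tested compounds plus 3 SD, cut at about 14% in these data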;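 note: plate controls were DMSO wells with RBBP9 for no effect and wells lacking RBBP9 protein for full effect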
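Controls: DMSO-treated enzyme wells and wells lacking RBBP9 | Material: RBBP9 protein | Technique: Fluorescence polarization | Replication: Single well per compound, no replicates | Buffer or medium: Tris-NaCl-Pluronic buffer, pH 8.0 | Timing: 30 min compound preincubation, 45 min probe labeling, 25 °C | Read-out basis: Percent inhibition from mP, scaled between DMSO and no-protein wells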
Rin1-Abl PPI inh – inhibitors of Rin1-Abl protein binding, primary screen, biochemical, TR-FRET | Tyrosine-protein kinase ABL1 (Homo sapiens) + Ras and Rab interactor 1 (Homo sapiens), … | AID 588664, 2011 | inhibition, % at 7.35 µM | 360,000 tested, 0.4% active; in the data active = inhibition above about 5%, passing the limit was not always enough
SUMO HTRF inh – inhibitors of in vitro SUMOylation cascade, primary screen, biochemical, HTRF, uHTS | 290,000 tested, 0.36% active | inhibition, % at 35 µM | HTRF SUMOylation assay, SAE1/SAE2 + UBC9 | SUMO-conjugating enzyme UBC9 (Homo sapiens), P63279 | AID 2006, 2009; in the data active = inhibition above about 50%, passing the limit was not always enough
PREPL inhibitor – PREPL enzyme inhibitors, primary screen, biochemical, fluorescence polarization | Prolyl endopeptidase-like (Homo sapiens), Q4J6C6 | recombinant PREPL, fluorescence polarization activity-based probe | inhibition, % at 5.96 µM | 320,000 tested, 0.68% active; in the data active = inhibition above about 43%;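 note: 0% = enzyme with DMSO and 100% = wells lacking enzyme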
UBC13 inh – UBC13 polyubiquitin chain formation inhibitors, primary screen, biochemical, TR-FRET, uHTS; Ubiquitin-conjugating enzyme E2 N (Homo sapiens), P61088; inhibition, % at 20 µM; 330,000 tested, 0.47% active; in the data active = inhibition above about 45%, passing the limit was not always enough
* = called active by the depositor; / = not tested or not shown. Shown are actives, neighbours in structure and some others; about 4.3% of the full set was active somewhere.

SMILES | ALR inh | RBBP9 inhibitor | Rin1-Abl PPI inh | SUMO HTRF inh | PREPL inhibitor | UBC13 inh
C=CCn1c(N)c(C(=O)N2CCOCC2)sc1=S | 99* | 4 | 0 | -3 | 2 | -1
Cn1cc(C(=O)N/N=C/C2=C(N3CCOCC3)C(=C\c3ccccc3)/CC2)ccc1=O | 89* | -6 | 2 | 6 | 16 | 0
CC(C)(C)NC(=O)COC(=O)c1ccc(NC(=O)CC#N)cc1 | 99* | -8 | -3 | 7 | 2 | -4
COc1cccc2cc(-c3csc(CCn4nc(C)cc4C)n3)c(=O)oc12 | 98* | -6 | -2 | 27 | -9 | 4
COc1ccc(Nc2cc(C)c3c(O)cccc3n2)cc1 | 84* | -2 | -2 | -29 | 15 | 12
Cc1cc(=O)oc2c3c(cc(OCC(=O)N[C@@H](CC(C)C)C(=O)O)c12)OC(C)(C)CC3 | 18 | / | 0 | 37 | 2 | 8
Cc1nc2ccc(Br)cn2c(=O)c1Cl | -4 | -9 | -5 | 19 | -3 | -8
O=C(c1ccccc1)c1ccc(C(=O)N2CCN(c3ccc(O)cc3)CC2)cc1 | 99* | / | 1 | / | 19 | -7
CC(C)N(CCCNC(=O)c1nn(C)c2c1CS(=O)(=O)c1ccccc1-2)Cc1ccccc1 | 0 | / | 3 | / | 10 | 2
C=CC[C@@H](CC(=O)N[C@H](CO)Cc1ccccc1)C(=O)N[C@H](COC(=O)[C@H](CC=C)CC(=O)OC(C)(C)C)Cc1c[nH]c2ccccc12 | / | / | -3 | / | / | /
CCCN1C=CC(=C/C=C(\C#N)C(=O)OCC)C=C1 | 99* | -3 | / | 7 | -1 | -478
O=C(Nc1cccc(F)c1)N1CCCCCC1 | -6 | / | 2 | 16 | -1 | 0
O=C(CCC1CCCCC1)Nc1ccccc1C(=O)N1CCOCC1 | 0 | -3 | 1 | 9 | 6 | 0
Cc1cccc(N2CCN(C(=O)c3ccc(NC(=O)C4CCCO4)cc3)CC2C)c1 (centres undefined) | 99* | 4 | 5 | 5 | 5 | 8
O=C(COC(=O)COc1ccccc1)Nc1ccc(S(=O)(=O)N2CCOCC2)cc1 | -17 | 0 | 3 | 7 | 0 | -2
CCOC(=O)C1CCCN(C2=NC(=O)/C(=C/c3ccc(N(C)C)cc3)S2)C1 (centres undefined) | 100* | / | -15 | -10 | 26 | -97
COc1ccc(C(=O)NC(=S)NCc2ccco2)cc1Br | -3 | / | -4 | -5 | 17 | -8
Cc1nc(N)sc1C(=O)N1N=N1 | -1 | -2 | 2 | 13 | 10 | 6
COc1ccc(N(CC(=O)N/N=C/c2ccc3c(c2)OCO3)S(=O)(=O)c2ccccc2)cc1 | -8 | -3 | / | 4 | -12 | -4
O=C(Nc1scc(-c2ccc(F)cc2)c1C(=O)O)c1ccco1 | 88* | -5 | -3 | 4 | 6 | -5
CC(NC(=O)c1cccc(S(=O)(=O)N2CCc3ccccc32)c1)c1ccco1 (centres undefined) | 1 | / | 3 | / | -7 | 6
O=C(Nc1n[nH]c(=S)s1)c1ccc2ccccc2c1 | 98* | / | 0 | -4 | 9 | -15
CCn1c(=O)n(CC)c2cc(N3CCCC3)c(NC(=O)c3ccccc3C)cc21 | 99* | / | 0 | -8 | -10 | -4
Cc1cc(NC(=O)c2ccoc2C)ccc1Br | 89* | / | -1 | / | -46 | 5
Cc1cc(O)c(/C=N/Nc2ccc(Cl)cc2)c(=O)o1 | 98* | 1 | 4 | -14 | 2 | -7
c1ccc(-c2nc(-c3ccco3)cs2)nc1 | 98* | -4 | -4 | 19 | 11 | -7
CSCCNC(=O)C1(C)CCN1C(=O)C/C=C/c1ccccc1 (centres undefined) | / | / | 0 | / | / | /
C=C(C)CCC1(C)NC(=O)N(c2ccccc2)N1 (centres undefined) | 5 | -11 | -1 | 18 | 8 | -1
